Data as given in PubChem BioAssay AID602423 (Sanford-Burnham Center for Chemical Genomics, 2012).
The source made the active and inactive calls.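 Rule for the calls: active = IC50 at or below 20 µM; inactive = the rest.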

Biological target: glucose-6-phosphate dehydrogenase-6-phosphogluconolactonase (PfGluPho), Plasmodium falciparum 3D7
Assay: inhibition of P. falciparum G6PD-lactonase – biochemical, fluorescence intensity, dose response, set 4, SAR follow-up (AID 602423)
Settings: recombinant PfGluPho, resazurin-diaphorase NADPH fluorescence
In short: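 System: PfGluPho, the glucose-6-phosphate dehydrogenase of Plasmodium falciparum. Quantity: enzyme 0.05 µg/mL. Benchmarks: low control wells lacking glucose-6-phosphate substrate. Also added: G6P 20 µM, NADP 3 µM. Compound dosing: dose-response series. Technique: coupled fluorescence, Ex 530/Em 590 nm. Schedule: enzyme reaction 2 h at room temperature in darkness.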

Row | IC50 | SMILES
1 | 2.98 µM | CCN1CCC[C@@H]1CNC(=O)c1ccc2c(c1)NC(=O)c1ccc(F)cc1S2
2 | > 80 µM (inactive) | CN1CCC(NC(=O)c2ccc3c(c2)NC(=O)c2ccccc2S3)C1 (configuration not stated)
3 | inactive | CN1CCCC1CNC(=O)c1ccc2c(c1)NC(=O)c1ccccc1S2 (configuration not stated)
4 | 0.187 µM | CCN1CCC[C@@H]1CNC(=O)c1ccc2c(c1)NC(=O)c1cccc(C)c1S2
5 | inactive | O=C(NC[C@H]1CCCN1)c1ccc2c(c1)NC(=O)c1ccccc1S2
6 | > 80 µM (inactive) | CCN1CCCCC1CNC(=O)c1ccc2c(c1)NC(=O)c1ccccc1S2 (configuration not stated)
7 | > 80 µM (inactive) | CCN1CCC[C@@H]1CNC(=O)c1ccc2c(c1)NC(=O)c1ccccc1N2
8 | inactive | O=C(NCC1CCCCN1)c1ccc2c(c1)NC(=O)c1ccccc1S2 (configuration not stated)
9 | inactive | CCN1CCC[C@@H]1CNC(=O)c1ccc2c(c1)NC(=O)c1cc(C)ccc1S2
10 | inactive | CCN1CCC(NC(=O)c2ccc3c(c2)NC(=O)c2ccccc2S3)C1 (configuration not stated)
11 | inactive | CCN1CCC[C@@H]1CNC(=O)c1ccc2c(c1)NC(=O)c1cc(F)ccc1S2
12 | inactive | CCCCCCN1CCCC1CNC(=O)c1ccc2c(c1)NC(=O)c1ccccc1S2 (configuration not stated)
13 | 15.1 µM | CCCN1CCC[C@@H]1CNC(=O)c1ccc2c(c1)NC(=O)c1ccccc1S2
14 | 19.9 µM | CCCCN1CCCC1CNC(=O)c1ccc2c(c1)NC(=O)c1ccccc1S2 (configuration not stated)
15 | inactive | CCCN1CCC(NC(=O)c2ccc3c(c2)NC(=O)c2ccccc2S3)C1 (configuration not stated)
16 | inactive | CCCN1CCCCC1CNC(=O)c1ccc2c(c1)NC(=O)c1ccccc1S2 (configuration not stated)
17 | inactive | CN1CCCCC1CNC(=O)c1ccc2c(c1)NC(=O)c1ccccc1S2 (configuration not stated)
